Bioassay records (PubChem)
XiGFP reactiv = X-chromosome reactivation activator. XiGFP mouse fibroblasts, % GFP-positive cells imaging, 3 d; cells co-treated with 5-aza-dC sensitizer; scaled so ellipticine positive control = 100%. activation, % at 7.58 µM. 360,000 tested, 0.055% active;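 active = mean normalized replicate activation at least 10% and every replicate at or above 10%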;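 note: 0% = median of on-plate neutral control wells and 100% = ellipticine 6 µM median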
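System: XiGFP fibroblasts, SV40-immortalized. Medium: DMEM plus 5-aza-dC sensitizer. Doses: single point. Timing: 3 d treatment, 15 min room-temperature fixation. Control set: ellipticine 6 µM.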
Rin1 Abl inh = inhibitors of human Rin1-Abl protein interaction; P00519+Q13671; inhibition, % at 7.35 µM; 360,000 tested, 0.4% active; TR-FRET Rin1/Abl binding, biochemical; in the data active = inhibition above about 5%, passing the limit was not always enough
ABHD5-PLIN5 inh = ABHD5-PLIN5 protein interaction inhibition | Split G. princeps luciferase complementation, luminescence, 4 h | Q00G26+Q8WTS1 | inhibition, % at 4 µM | 360,000 tested, 0.78% active;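 active = inhibition above the mean inhibition across every tested compound plus 3 SD, cut at about 22% in these data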;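 note: 0% = DMSO only wells and the 100% control is not disclosed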
Target sequence (Q00G26 whole entry, looked up): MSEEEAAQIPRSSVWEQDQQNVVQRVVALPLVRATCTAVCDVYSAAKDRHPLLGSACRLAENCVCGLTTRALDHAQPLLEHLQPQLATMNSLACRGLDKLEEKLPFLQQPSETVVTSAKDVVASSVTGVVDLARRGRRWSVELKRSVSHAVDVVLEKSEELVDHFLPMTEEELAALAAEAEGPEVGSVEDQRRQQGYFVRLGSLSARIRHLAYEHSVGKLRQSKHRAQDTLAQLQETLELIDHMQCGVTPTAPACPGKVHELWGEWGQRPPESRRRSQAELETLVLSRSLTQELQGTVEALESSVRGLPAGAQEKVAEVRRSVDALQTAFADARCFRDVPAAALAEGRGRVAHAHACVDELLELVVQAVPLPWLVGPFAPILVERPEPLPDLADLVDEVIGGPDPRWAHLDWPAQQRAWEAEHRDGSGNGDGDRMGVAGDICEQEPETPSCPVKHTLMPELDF
Target sequence (Q8WTS1 whole entry, looked up): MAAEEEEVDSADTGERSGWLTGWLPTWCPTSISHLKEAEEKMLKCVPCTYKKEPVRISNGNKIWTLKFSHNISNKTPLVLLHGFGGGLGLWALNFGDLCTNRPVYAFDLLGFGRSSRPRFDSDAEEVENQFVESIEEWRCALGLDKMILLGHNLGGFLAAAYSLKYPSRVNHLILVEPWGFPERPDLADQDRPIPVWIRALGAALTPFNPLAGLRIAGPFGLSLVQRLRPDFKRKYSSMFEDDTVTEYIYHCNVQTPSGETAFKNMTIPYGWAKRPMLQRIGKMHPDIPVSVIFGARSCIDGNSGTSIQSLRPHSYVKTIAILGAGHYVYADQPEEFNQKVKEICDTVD
NadD block = blocks S. aureus nicotinate mononucleotide adenylyltransferase; AID 602399; 360,000 tested, 0.78% active; purified NadD enzyme, colorimetric absorbance read-out; inhibition, % at 20 µM; in the data active = inhibition above about 26%
Rpn11 block = Rpn11 (human) deubiquitinase inhibition; 360,000 tested, 0.59% active; O00487; inhibition, % at 20 µM; human 26S proteasome, Ub4-pepOG fluorescence polarization; 20S core pre-blocked with epoxomicin; AID 588493;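 active = inhibition at 20 µM, scaled to each plate's controls, above about 33%, limit read from the data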
NadD inh conf = confirmation of Staphylococcus aureus NadD inhibitors. purified S. aureus NadD, colorimetric enzyme assay. 2,000 tested, 13% active. shares compounds with NadD block. inhibition, % at 20 µM; in the data active = inhibition mostly above about 42%, no sharp cut-off; inactive = mostly below about 42%
* marks the source's active call; other numbers are inactive results; x = not tested or not shown. Most compounds without a hit are left out; they make up all but 1.9% or so of the library.

SMILES	XiGFP reactiv	Rin1 Abl inh	ABHD5-PLIN5 inh	NadD block	Rpn11 block	NadD inh conf
O=c1nc2s/c(=C\c3ccc(-c4ccccc4[N+](=O)[O-])o3)c(=O)n2nc1-c1ccccc1	0	-1	-6	36*	-22	5
C[C@H]1CN([C@@H](C)CO)C(=O)c2cc(NC(=O)CCCCCC(=O)Nc3ccccc3N)ccc2O[C@@H]1CN(C)S(=O)(=O)c1ccccc1	0	x	x	x	x	x
COCC(=O)N1CC(=O)N2[C@H](C1)[C@@H](c1ccc(-c3cccnc3)cc1)[C@@H]2CO	0	x	x	x	x	x
CC(=O)Nc1cc(-c2ccc(N3CCN(C)CC3)cc2)cn2c(-c3ccc(F)c(Cl)c3)cnc12	0	-4	10	8	27	x
COc1ccc(OC[C@@H](O)CNC(=O)c2cccc3c2C(=O)c2ccc(-c4ccc(F)cc4OCc4ccccc4)cc2S3(=O)=O)cc1	x	-1	-8	35*	8	25
Cc1ccc(Nc2nnc(SC/C(O)=C(\C#N)c3nc4ccccc4[nH]3)s2)c(C)c1	x	3	-6	56*	32	61*
CCOc1ccccc1-c1cc(C(=O)N/N=C/c2ccc3c(c2)OCO3)c2ccccc2n1	x	-2	3	35*	4	12
COCC(=O)Nc1ccc2c(c1)[C@H]1C[C@H](CC(=O)N(C)C)O[C@@H](CO)[C@H]1O2	0	x	x	x	x	x
COC(=O)CSc1nnc(C)c(=O)[nH]1	x	-1	0	-3	10	x
COc1cc(C2C(C#N)=C(N)Oc3c2ccc2ccccc32)ccc1OCC(=O)Nc1ccc(C)cc1 (stereo unspecified)	1	-1	3	40*	12	37
O=[N+]([O-])c1ccc2c(c1)Cc1cc(F)ccc1-2	0	-2	0	4	5	x
O=C(Nc1ccccc1F)N1C[C@@H]2[C@H](c3ccccc31)[C@@H](CO)N2C(=O)c1ccccn1	0	x	x	x	x	x
O=C(Nc1ccc(Cl)cc1)Nc1ccc(N2CCCC2)c(S(=O)(=O)Nc2ccccc2Cl)c1	0	-1	-10	33*	3	22
O=C(Nc1c2c(nn1-c1ccc(F)cc1)CSC2)c1ccc(S(=O)(=O)N2CCOCC2)cc1	x	-2	3	42*	11	34
O=C(c1cc2sccc2n1Cc1ccccc1)N1CCN(c2nc3ccccc3s2)CC1	x	2	10	34*	2	21
COC(=O)c1c(NC(=O)C2SC(=NC3CCCCC3)C(C(N)=O)=C2N)sc2c1CCCC2 (stereo unspecified)	0	-4	-2	38*	-4	7
C[C@@H]1CN([C@H](C)CO)C(=O)Cc2cc(NS(=O)(=O)c3cccs3)ccc2O[C@H]1CN(C)Cc1ccncc1	-1	x	x	x	x	x
Cc1cc(C)nc(NC(=NCCc2c[nH]c3ccccc23)NC(=O)Nc2ccc(Cl)c(Cl)c2)n1	0	-2	1	38*	-3	3
CCc1cccc(NC(=O)CCCN2C(=O)NC(C)(C)C2=O)c1	0	3	-3	0	2	x
CCc1ccc(N(C(=O)c2snc(C(N)=O)c2N)C(C(=O)NC2CCCC2)c2ccncc2)cc1 (stereo unspecified)	0	3	-3	-1	0	x
Nc1nnc(CCS(=O)(=O)c2cc(Cl)ccc2Cl)s1	x	0	3	-2	0	x
CCCCSc1nc(NCc2ccco2)c2c3c(sc2n1)COC(C)(C)C3	x	-3	8	7	14	x
CN(C)CC(=O)Nc1ccc2c(c1)[C@H]1C[C@H](CC(=O)N(C)C)O[C@@H](CO)[C@H]1O2	0	x	x	x	x	x
O=C(Nc1nc2cc(Cl)ccc2s1)C1CCCN(S(=O)(=O)c2cccc3cccnc23)C1 (stereo unspecified)	x	0	-7	36*	5	11
COc1ccc(S(=O)(=O)N(C)C[C@H]2Oc3c(NS(=O)(=O)c4cccs4)cccc3C(=O)N([C@@H](C)CO)C[C@@H]2C)cc1	0	x	x	x	x	x
SMILES	XiGFP reactiv	Rin1 Abl inh	ABHD5-PLIN5 inh	NadD block	Rpn11 block	NadD inh conf
O=C1NN(c2ccccc2)C(=O)C1=Cc1ccccc1O	0	1	-8	-1	-2	x
NC(=S)NN=C1c2cc(Cl)ccc2-c2c1cc(Cl)cc2[N+](=O)[O-]	x	3	-17	35*	16	5
COc1ccc(-c2nc(S(=O)(=O)c3ccccc3)c(N3CCOCC3)o2)cc1	0	0	9	-2	-5	x
Nc1ccc(-c2nc3ccc(N)cc3[nH]2)cc1	0	1	6	66*	2	23
Cc1ccc(C2CC(c3cccs3)=NN2C(=O)CSc2nc(=O)n3ccc(C)cc3n2)cc1 (stereo unspecified)	0	-4	1	38*	8	51*
C[C@@H]1CN([C@@H](C)CO)C(=O)c2cc(-c3ccc(F)cc3)cnc2O[C@H]1CN(C)C(=O)Nc1ccc(F)cc1	0	x	x	x	x	x
Cc1cc(C(=O)N/N=C/c2cccc(OC(=O)c3cccc(Br)c3)c2)n[nH]1	0	-1	2	14	-14	x
CCc1ccc2[nH]c(=O)c(CN(CCN(CC)CC)C(=S)NCc3ccco3)cc2c1	0	1	6	-2	10	x
O=C(c1ccncc1)N1CC(=O)N2[C@H](CO)[C@H](c3ccc(C#CCC4CCCC4)cc3)[C@@H]2C1	0	x	x	x	x	x
Cc1ccc(NN2C(=O)C=CC2=O)cc1	0	1	-1	0	3	x
O=C1NC[C@H](Cc2ccc(O)cc2)N(C[C@@H]2CCCN2C[C@H](Cc2ccccc2)N2C[C@H](Cc3ccccc3)N(CC3CCCCCC3)C(=O)C2=O)C1=O	0	x	8	52*	x	43
Cc1ccc(Cn2c(N)c(S(=O)(=O)c3cccs3)c3nc4ccccc4nc32)cc1	x	1	-7	32*	2	30
Cc1ncc(CO)c2c1Oc1nc(-c3ccccc3)nc(SCC(=O)Nc3cccc(O)c3)c1C2	0	8	-8	43*	31	39*
CC(C)(C)n1nc2c(c1NC(=O)c1ccc(S(=O)(=O)N3CCCC3)cc1)CSC2	x	-3	-2	31*	10	48*
C[C@H](CO)N1C[C@H](C)[C@@H](CN(C)Cc2ccc(-c3ccccc3)cc2)Oc2ccc(NS(=O)(=O)c3ccc(Cl)cc3)cc2CC1=O	-1	x	x	x	x	x
O=C1CCCC2=C1C(c1ccco1)Nc1ccc(C(=O)c3ccccc3)cc1N2 (stereo unspecified)	x	-2	6	35*	-6	2
N#CCSc1nc2ccc(N3CCCCC3)cc2c(=O)n1Cc1ccccc1	x	-2	1	41*	-2	6
O=C(/C=C/c1ccco1)NC(=S)Nc1cccc(-c2nc3ccccc3o2)c1	x	3	12	31*	17	-5
COC(=O)C1=C(O)/C(=C\c2ccc(CNC(=O)C(=O)Nc3ccc(C)c(C)c3)o2)N=C1C	x	-2	-2	34*	18	7
